Assay outcomes: PubChem, several laboratories
Sampled rows, rich in hits. Any-hit rate of the full collection: about 1.8%.
STAT3 inh: inhibitors of IL-6 induced STAT3 signaling | U3A cells, IL-6 STAT3-luciferase reporter, luminescence; host cell line lacks STAT1 | inhibition, % at 5.5 µM | actives 0.89% (n = 190,000) | AID 862;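 active = inhibition above the mean inhibition across all screened compounds plus 3 SD, cut at about 44% in these data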;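 also: 0% = DMSO only wells and 100% = 100 µM nifuroxazide control wells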
STAT3 activator: increases IL-6 driven STAT3 reporter signal; U3A cells, IL-6 STAT3-luciferase reporter, luminescence; 100% = signal with IL-6 EC80 alone; activation (% of control), % at 5.6 µM; actives 0.91% (n = 190,000); AID 871;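 active = activation above the screen-wide mean of compound activation plus 3 SD, cut at about 130% in these data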;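 also: 0% = background luminescence of wells with medium and substrate only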
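Material: STAT3-luciferase reporter U3A cells. Controls: IL-6-treated wells, 100% activation. Read-out: % activation versus median of IL-6-stimulated wells. Probe or stimulus: IL-6 stimulus at 33 ng/mL final. Timing: compound 1 h, then IL-6 6 h at 37 °C. Signal: reporter luminescence signal.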
PPC-1+TRAIL kill: compounds killing PPC-1 cancer cells with TRAIL present (potentiator screen, no TRAIL-free arm) | PPC-1 cells + TRAIL, ATPLite viability luminescence | cell killing (% activity), % at 4 µM or 5 µM | actives 0.41% (n = 220,000);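 active = cell killing above 50% in the first pass at 4 µM, then a duplicate retest at 5 µM averaging 50% or more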;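 also: plate controls were cells with TRAIL plus DMSO for no effect and medium-only wells lacking cells for full effect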
STAT1 inh: STAT1 signaling inhibition; inhibition, % at 5.5 µM; actives 0.35% (n = 200,000); NIH 3T3 STAT1-luciferase reporter, IFN-gamma, luminescence;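 active = inhibition above a set limit, the mean inhibition across all tested compounds plus 3 SD, cut at about 34% in these data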;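 also: 0% = IFN-gamma with DMSO and 100% = IFN-gamma with 300 µM nifuroxazide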
C8 TRAIL sens: sensitizes caspase-8 expressing cells to TRAIL | AID 624354 | NB7+C8 cells + TRAIL, ATPlite viability luminescence | actives 1% (n = 360,000) | inhibition (viability loss, TRAIL sensitization), % at 10 µM;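 active = compounds causing at least 50% loss of cell viability in the single-dose screen, relative to plate controls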
PPC1 cytotox: kills PPC-1 cells. cytotoxicity, % at 5 µM. AID 1447. shares compounds with PPC-1+TRAIL kill. actives 50% (n = 1,200). PPC-1 viability, ATPlite luminescence, overnight;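 active = reconfirmed compounds whose average cytotoxicity reaches 50% or more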;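 also: 0% = DMSO-treated cells and 100% = wells holding medium but no cells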
* = called active by the depositor; x = no result given.

SMILES	STAT3 inh	STAT3 activator	PPC-1+TRAIL kill	STAT1 inh	C8 TRAIL sens	PPC1 cytotox
CCc1ccc(CCC(=O)N2CCN(S(=O)(=O)c3ccc(Br)cc3)CC2)cc1	x	x	x	x	2.5	x
COc1cccc(/C=N/NC(=S)Nc2cccc(C(=O)O)c2)c1O	66.1*	45.4	37.3	68.1*	86.9*	35.3
CCOc1ccc(N=C2SC(C(=O)Nc3ccccc3C#N)C(N)=C2C(=O)Nc2ccc(Cl)cc2)cc1 (stereo not given)	4.2	99.8	19.4	-9.3	-0.5	x
CC1(C)Cc2nc3sc4c(N(CCO)CCO)ncnc4c3cc2CO1	-0.8	103.0	15.3	-10.4	3.4	x
CC(C)CNc1nc(N)c([N+](=O)[O-])c(N2CCCCCC2)n1	x	x	x	x	-4.1	x
CC1(C)Cc2nc3sc4c(SCC(=O)O)ncnc4c3cc2CO1	x	x	71.4*	x	75.9*	74.8*
Cc1ccc(-c2c(C)sc(=NC(=O)c3ccco3)n2C)cc1	31.3	75.5	39.0	-31.5	65.0*	35.8
Cc1ccc(NCc2ccccc2O)c(C)c1	16.6	89.8	9.6	-7.3	1.6	9.6
CCOC(=O)C1=CCN(S(=O)(=O)c2ccc(Br)cc2)C1c1ccc(C)cc1 (stereo not given)	x	x	x	x	3.1	x
C=C(CN(C)C)C(=O)c1cc(C)ccc1C	x	x	x	x	6.2	x
Cc1nnc(SCC(=O)NNC(=O)COc2ccc(Cl)cc2)n1C	x	x	x	x	-3.0	x
O=C(CCNc1ccc(F)cc1)c1ccco1	-4.5	106.4	8.6	-34.3	18.8	2.3
COc1ccc(-c2cc3c(=O)n(CC(=O)NCc4ccc(Cl)cc4)ncn3n2)cc1	x	x	x	x	11.5	x
Cc1cc(OC(=O)c2ccc(S(=O)(=O)N3CCOCC3)cc2)c([N+](=O)[O-])c(=O)[nH]1	-1.0	102.9	-10.9	1.4	-5.0	6.0
COc1cccc(C(=O)Nc2nc3ccccc3[nH]2)c1	86.1*	29.3	70.8*	43.5*	82.7*	72.8*
Cc1ccc(C(=O)Nc2cnc3ccccc3c2)cc1	110.1*	8.7	69.8*	91.0*	78.2*	67.4*
COc1ccc(F)cc1S(=O)(=O)n1nc(C)cc1C	x	x	x	x	-10.4	x
O=C(CCN1CCN(CCO)CC1)Nc1ccc(F)c(F)c1	7.3	99.3	-1.2	1.7	-6.2	5.2
O=C(NC(=O)c1ccccc1O)c1ccc2c(c1)CCO2	x	x	68.7*	x	74.4*	67.6*
O=C(NCc1cccnc1)C1CCCN(S(=O)(=O)c2ccccc2)C1 (stereo not given)	1.0	101.9	6.6	-4.7	16.1	9.0
Cn1c(C(=O)N2CCN(c3nc4ccccc4s3)CC2)cc2sccc21	29.0	82.2	19.4	1.5	9.6	x
COc1cc(NC(=O)c2cc(-c3ccc4c(c3)OCO4)on2)cc(OC)c1OC	x	x	x	x	-3.5	x
C/C(=N\N1C(=O)c2ccccc2NC1c1ccccc1)c1ccccc1O (stereo not given)	32.2	75.7	48.0	-45.6	69.9*	42.3
CSc1ccc(/C=C/C(=O)NC(=O)c2ccccc2O)cc1	26.3	79.1	60.1*	3.1	52.4*	61.9*
Cc1cccc(N2CCN(C(=O)c3c(-c4ccccc4Cl)noc3C)CC2)c1C	x	x	x	x	10.7	x
SMILES	STAT3 inh	STAT3 activator	PPC-1+TRAIL kill	STAT1 inh	C8 TRAIL sens	PPC1 cytotox
C/C(=N\NC(=O)c1n[nH]c2c1CCC2)c1ccco1	x	x	39.5	x	63.7*	40.2
O=C(Nc1nccs1)c1cn2ccccc2n1	x	x	61.0*	x	39.9	59.1*
COc1cccc(C(=O)CN(C(=O)c2ccc(Cl)c(Cl)c2)N2C(=O)C3CCCCC3C2=O)c1 (stereo not given)	0.1	99.9	7.5	-6.4	-4.6	-7.0
Cn1cc(C(=O)N/N=C/c2c(O)ccc3ccccc23)ccc1=O	26.0	81.6	32.5	8.8	29.0	25.1
Cc1cc2c(cc1C)-n1nnnc1C(N1CCN(c3ncccc3C#N)CC1)C(=O)N2 (stereo not given)	x	x	x	x	7.6	x
O=C(Nc1nc2ccccc2[nH]1)c1ccc(Br)o1	-27.4	123.2	25.1	-48.8	43.9	23.8
NC(Cc1ccc(C(F)(F)F)cc1)c1csc(Nc2nccc(C(F)(F)F)n2)n1 (stereo not given)	x	x	x	x	-0.8	x
Cc1ccc(C(=O)O/N=C/c2c(N3CCOCC3)n(C)c3ccccc23)cc1	3.2	102.1	39.6	-4.5	-3.4	19.3
CCC(C)NC(=O)c1ccc2c(Cl)c3c(nc2c1)CCC3 (stereo not given)	x	x	17.5	x	40.8	x
CCOc1ccc(-c2ccc(SCC(=O)NCC3CCCO3)nn2)cc1 (stereo not given)	1.2	108.9	26.1	-20.6	52.2*	35.3
CC(C)(C)c1ccc(C(=O)/C=C2\NC(=O)CS2)cc1	40.2	70.9	56.0*	-22.9	85.2*	57.0*
CCOC(=O)C1=C2N(C)c3ccccc3N2CCC1=O	-3.6	107.9	2.7	-7.6	-3.6	8.4
O=C(c1nc2nc(-c3ccccc3)cc(C(F)(F)F)n2n1)N1CCCCC1	7.4	93.2	-2.5	6.4	0.0	-9.6
COc1ccc(N/C(=N\c2nc(C)cc(C)n2)NC(=O)C(C)C)cc1OC	0.4	102.5	-10.3	-0.7	-5.1	-16.7
Cc1ccc(C#CC[N+]2(CC#Cc3ccc(C)cc3)CCCCC2)cc1	25.1	81.0	15.2	21.1	34.2	20.2
COc1ccc(N2CCN(Cc3nc4cc(Cl)ccc4c(=O)[nH]3)CC2)cc1	-0.7	104.6	0.1	-5.5	-5.5	5.5
Fc1ccc(NC(=S)Nc2cccc3cnccc23)cc1	-27.3	131.3	3.9	17.5	-2.3	-3.3
CCOc1cc(S(=O)(=O)NCc2ccccc2)ccc1F	-4.1	107.0	6.2	-4.5	-7.7	-5.0
COc1ccc2cc(-c3cc(C(=O)O)c4ccccc4n3)ccc2c1	95.4*	16.6	96.0*	72.7*	94.8*	96.1*
CC1(C)Cc2nc3sc(C(=O)NCCO)c(N)c3cc2CO1	-1.8	104.1	8.0	-12.2	-3.7	7.7
CC(C)c1ccc(NC(=O)C2Cc3c(-c4cccc(F)c4)ccnc3O2)cc1 (stereo not given)	x	x	x	x	13.4	x
Cc1ccc(C(=O)Nc2cc3ccccc3oc2=O)cc1	105.6*	9.9	71.7*	93.9*	82.0*	71.9*
CCC(CC)c1nnc(NC(=O)c2ccc3c(c2)OCO3)s1	x	x	x	x	1.9	x
Cc1ccc(-n2nnc(-c3nccn3C)n2)cc1	x	x	54.6*	30.9	71.2*	52.8*
CCOc1ccc(-c2cc(C(=O)N3CCN(c4ccccn4)CC3)c3ccccc3n2)cc1	-3.4	107.0	81.3*	-17.1	89.3*	82.5*
C=CCNC(=O)/C(=C/c1cccc([N+](=O)[O-])c1)NC(=O)c1ccccc1	-6.1	106.2	2.2	-19.4	2.6	5.8
Cc1ccc(Sc2ncnc3onc(C)c23)c(C)c1	10.2	100.2	-0.9	-9.3	-2.4	8.4
O=C(NCCc1ccco1)C(=O)NCC1CCCN1S(=O)(=O)c1ccccc1 (stereo not given)	x	x	x	x	14.4	x
